Measurements as given in ChEMBL document CHEMBL4004881, “Perfluorinated hydroxamic acids are potent and selective inhibitors of HDAC-like enzymes from Pseudomonas aeruginosa” (Bioorg Med Chem Lett, 2017).

Legend:
Histone deacetylase 5 = Histone deacetylase 5 (Homo sapiens, UniProt Q9UQL6); experiment: Inhibition of human HDAC5 using Boc-Lys(trifluoroacetyl)-AMC as substrate preincubated for 30 mins followed by substrate addition measured after 60 mins by trypsin-based fluorescence assay
Histone deacetylase 4 = Histone deacetylase 4 (Homo sapiens, UniProt P56524); experiment: Inhibition of human HDAC4 using Boc-Lys(trifluoroacetyl)-AMC as substrate preincubated for 30 mins followed by substrate addition measured after 60 mins by trypsin-based fluorescence assay
[1] = Inhibition of Pseudomonas aeruginosa PA3774 using Boc-Lys(trifluoroacetyl)-AMC as substrate preincubated for 30 mins followed by substrate addition measured after 60 mins by trypsin-based fluorescence assay
[2] = Inhibition of Pseudomonas aeruginosa PA0321 using Boc-Lys(trifluoroacetyl)-AMC as substrate preincubated for 30 mins followed by substrate addition measured after 60 mins by trypsin-based fluorescence assay
[3] = Inhibition of Pseudomonas aeruginosa PA1409 using Boc-Lys(trifluoroacetyl)-AMC as substrate preincubated for 30 mins followed by substrate addition measured after 60 mins by trypsin-based fluorescence assay
[4] = Inhibition of Bordetella HDAH using Boc-Lys(trifluoroacetyl)-AMC as substrate preincubated for 30 mins followed by substrate addition measured after 60 mins by trypsin-based fluorescence assay
Outline: (§1)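 Bacterial HDAH activity was measured by a fluorogenic assay in which the deacetylated substrate is converted to fluorescent dye by trypsin. Ki was calculated via Cheng-Prusoff from IC50 values, which were fitted to dose-response curves spanning 10 ligand concentrations.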

[5] = Inhibition of Alcaligenes HDAH using Boc-Lys(trifluoroacetyl)-AMC as substrate preincubated for 30 mins followed by substrate addition measured after 60 mins by trypsin-based fluorescence assay; outline: as §1

Chain of Histone deacetylase 4 (P56524 whole entry): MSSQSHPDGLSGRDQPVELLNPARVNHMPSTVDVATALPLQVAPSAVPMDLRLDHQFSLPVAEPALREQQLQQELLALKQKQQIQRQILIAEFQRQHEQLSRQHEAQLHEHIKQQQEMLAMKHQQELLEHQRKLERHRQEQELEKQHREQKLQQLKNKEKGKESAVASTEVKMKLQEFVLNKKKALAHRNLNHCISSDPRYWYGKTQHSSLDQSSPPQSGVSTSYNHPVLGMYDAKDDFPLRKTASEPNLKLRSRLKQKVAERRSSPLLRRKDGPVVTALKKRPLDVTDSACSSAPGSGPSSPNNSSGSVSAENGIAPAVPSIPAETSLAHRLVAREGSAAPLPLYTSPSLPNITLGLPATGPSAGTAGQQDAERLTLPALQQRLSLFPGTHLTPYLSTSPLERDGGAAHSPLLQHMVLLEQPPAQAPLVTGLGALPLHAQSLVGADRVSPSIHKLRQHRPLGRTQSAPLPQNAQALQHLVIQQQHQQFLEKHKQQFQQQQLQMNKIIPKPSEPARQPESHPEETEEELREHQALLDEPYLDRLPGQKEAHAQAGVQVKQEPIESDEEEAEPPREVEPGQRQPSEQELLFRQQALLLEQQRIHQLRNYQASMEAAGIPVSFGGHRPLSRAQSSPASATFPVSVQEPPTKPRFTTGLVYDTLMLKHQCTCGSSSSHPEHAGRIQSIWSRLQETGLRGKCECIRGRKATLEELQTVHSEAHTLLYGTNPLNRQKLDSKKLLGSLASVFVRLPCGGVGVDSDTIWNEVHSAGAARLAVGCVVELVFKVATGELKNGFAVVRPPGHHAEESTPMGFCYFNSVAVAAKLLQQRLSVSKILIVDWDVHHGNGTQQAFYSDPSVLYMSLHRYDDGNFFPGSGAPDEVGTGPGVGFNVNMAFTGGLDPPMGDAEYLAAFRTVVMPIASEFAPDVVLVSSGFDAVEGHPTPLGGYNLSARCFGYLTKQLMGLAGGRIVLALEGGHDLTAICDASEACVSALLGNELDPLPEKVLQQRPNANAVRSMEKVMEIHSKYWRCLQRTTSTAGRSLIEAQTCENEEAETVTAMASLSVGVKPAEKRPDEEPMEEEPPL
Chain of Histone deacetylase 5 (Q9UQL6 whole entry): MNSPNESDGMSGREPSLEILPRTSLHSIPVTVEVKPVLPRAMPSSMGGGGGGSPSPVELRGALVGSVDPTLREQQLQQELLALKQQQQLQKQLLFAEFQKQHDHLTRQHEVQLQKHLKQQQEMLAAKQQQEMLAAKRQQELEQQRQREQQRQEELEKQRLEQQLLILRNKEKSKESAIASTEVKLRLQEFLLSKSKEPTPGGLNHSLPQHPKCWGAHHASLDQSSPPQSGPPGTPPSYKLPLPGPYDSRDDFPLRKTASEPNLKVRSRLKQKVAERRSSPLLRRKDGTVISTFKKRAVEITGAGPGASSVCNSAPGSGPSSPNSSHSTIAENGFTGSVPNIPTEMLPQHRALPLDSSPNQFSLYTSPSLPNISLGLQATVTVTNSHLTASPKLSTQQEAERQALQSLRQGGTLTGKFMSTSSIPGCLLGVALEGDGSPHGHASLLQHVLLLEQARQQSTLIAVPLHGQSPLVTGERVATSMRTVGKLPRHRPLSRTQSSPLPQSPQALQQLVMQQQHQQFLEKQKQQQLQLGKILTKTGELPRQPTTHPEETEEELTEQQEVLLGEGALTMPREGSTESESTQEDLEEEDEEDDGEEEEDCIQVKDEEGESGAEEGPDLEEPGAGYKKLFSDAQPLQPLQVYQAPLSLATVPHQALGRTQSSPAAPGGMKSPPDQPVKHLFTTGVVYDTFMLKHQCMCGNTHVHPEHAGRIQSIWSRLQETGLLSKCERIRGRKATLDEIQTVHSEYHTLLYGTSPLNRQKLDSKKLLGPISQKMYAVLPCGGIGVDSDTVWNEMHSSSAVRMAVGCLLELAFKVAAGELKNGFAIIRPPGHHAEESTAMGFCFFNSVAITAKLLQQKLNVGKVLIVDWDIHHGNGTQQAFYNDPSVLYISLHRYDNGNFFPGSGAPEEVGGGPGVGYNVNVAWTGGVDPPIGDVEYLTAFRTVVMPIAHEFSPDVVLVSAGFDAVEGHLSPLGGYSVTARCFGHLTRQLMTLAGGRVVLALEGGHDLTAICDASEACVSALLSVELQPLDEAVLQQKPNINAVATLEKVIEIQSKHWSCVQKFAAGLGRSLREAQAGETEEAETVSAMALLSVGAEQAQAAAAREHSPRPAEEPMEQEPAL

SMILES | Ki (Histone deacetylase 5) [µM] | Ki (Histone deacetylase 4) [µM] | Ki [1] [µM] | Ki [2] [µM] | Ki [3] [µM] | Ki [4] [µM] | Ki [5] [µM]
O=C(NO)C(F)(F)C(F)(F)C(F)(F)C(F)(F)C(F)(F)C(F)(F)C(=O)Nc1ccc(-c2cnnn2-c2ccccc2)cc1 | > 50 | > 50 | 3.1 | 22 | 15 | – | –
O=C(NO)C(F)(F)C(F)(F)C(F)(F)C(F)(F)C(F)(F)C(F)(F)C(=O)Nc1ccccc1 | 13 | > 50 | 0.022 | 0.7 | 2.6 | – | –
O=C(NO)C(F)(F)C(F)(F)C(F)(F)C(F)(F)C(F)(F)C(F)(F)C(=O)Nc1ccc2ccccc2c1 | > 50 | > 50 | 0.53 | 1.2 | 3.8 | – | –
O=C(NO)C(F)(F)C(F)(F)C(F)(F)C(F)(F)C(F)(F)C(F)(F)C(=O)Nc1cccc2ccccc12 | > 50 | > 50 | 0.35 | 7 | 21 | – | –
O=C(NO)C(F)(F)C(F)(F)C(F)(F)C(F)(F)C(F)(F)C(F)(F)C(=O)Nc1cccc2cc3ccccc3cc12 | > 50 | > 50 | 1.1 | 9 | 11 | – | –
O=C(NO)C(F)(F)C(F)(F)C(F)(F)C(F)(F)C(F)(F)C(F)(F)C(=O)Nc1ccc2ccc3cccc4ccc1c2c34 | > 50 | > 50 | 0.23 | 4.1 | 16 | – | –
O=C(NO)C(F)(F)C(F)(F)C(F)(F)C(F)(F)C(F)(F)C(F)(F)C(=O)Nc1cc2ccccc2c2ccccc12 | > 50 | > 50 | 0.25 | 6 | 11 | – | –
O=C(NO)C(F)(F)C(F)(F)C(F)(F)C(F)(F)C(F)(F)C(F)(F)C(=O)Nc1ccc2cc3ccccc3cc2c1 | > 50 | > 50 | 2 | 24 | > 50 | – | –
O=C(NO)C(F)(F)C(F)(F)C(F)(F)C(F)(F)C(F)(F)C(F)(F)C(=O)Nc1ccc(Cl)cc1 | > 50 | > 50 | 0.17 | 2.1 | 5.7 | 0.086 | 0.086
O=C(NO)C(F)(F)C(F)(F)C(F)(F)C(F)(F)C(F)(F)C(F)(F)C(=O)Nc1ccc(I)cc1 | > 50 | > 50 | 0.046 | 1.1 | 4.1 | – | –
CCc1cccc(NC(=O)C(F)(F)C(F)(F)C(F)(F)C(F)(F)C(F)(F)C(F)(F)C(=O)NO)c1 | > 50 | > 50 | 0.24 | 2.1 | 6.7 | – | –
O=C(NO)C(F)(F)C(F)(F)C(F)(F)C(F)(F)C(F)(F)C(F)(F)C(=O)Nc1cccc(-c2cn(-c3ccccc3)nn2)c1 | > 50 | > 50 | 2.6 | > 50 | > 50 | – | –
N#Cc1ccc(NC(=O)C(F)(F)C(F)(F)C(F)(F)C(F)(F)C(F)(F)C(F)(F)C(=O)NO)cc1 | > 50 | > 50 | 0.32 | 2.8 | 7.1 | – | –
O=C(NO)C(F)(F)C(F)(F)C(F)(F)C(F)(F)C(F)(F)C(F)(F)C(=O)Nc1ccccc1-c1ccccc1 | > 50 | > 50 | 1.1 | 12 | 17 | – | –
Cc1ccc(NC(=O)C(F)(F)C(F)(F)C(F)(F)C(F)(F)C(F)(F)C(F)(F)C(=O)NO)cc1 | > 50 | > 50 | 0.19 | 2.3 | 6.2 | – | –
CC(=O)Nc1ccc(NC(=O)C(F)(F)C(F)(F)C(F)(F)C(F)(F)C(F)(F)C(F)(F)C(=O)NO)cc1 | > 50 | > 50 | 0.32 | 3.6 | 7.6 | – | –
O=C(NO)C(F)(F)C(F)(F)C(F)(F)C(F)(F)C(F)(F)C(F)(F)C(=O)Nc1cccc(-c2ccccc2)c1 | > 50 | > 50 | 0.1 | 1.5 | 4.4 | – | –
O=C(NO)C(F)(F)C(F)(F)C(F)(F)C(F)(F)C(F)(F)C(F)(F)C(=O)Nc1ccc(-c2ccccc2)cc1 | > 50 | > 50 | 0.046 | 1.5 | 3.1 | – | –
O=C(Nc1ccccc1)C(F)(F)C(F)(F)C(F)(F)C(F)(F)C(F)(F)C(F)(F)C(=O)Nc1ccccc1 | > 50 | > 50 | 10 | > 50 | > 50 | – | –
O=C(NO)C(F)(F)C(F)(F)C(F)(F)C(F)(F)C(F)(F)C(F)(F)C(=O)Nc1nc(-c2ccccc2)cs1 | > 50 | > 50 | 12 | 8.5 | > 50 | – | –
